{"data": "Assay results gathered from unrelated publications", "cell line": "IGROV-1", "observed": "cell growth or viability", "note": "Lines come from different studies, so protocols differ. pIC50: −log10 of the molar value."}
{"SMILES": "Cc1cc(C)n(C(=S)[S][Au][PH](CCCCCC[PH]([Au][S]C(=S)n2nc(C)cc2C)(c2ccccc2)c2ccccc2)(c2ccccc2)c2ccccc2)n1", "quantity": "GI50", "value": "1190 nM"}
{"SMILES": "COc1ccc(-c2ccc(-c3ccc(C(=N)N)nc3)s2)cc1", "method": "SRB", "quantity": "GI50", "value": "1840 nM"}
{"SMILES": "COc1ccc(C(=O)/C=C/c2ccc3c(c2)OCCO3)cc1S(N)(=O)=O", "method": "SRB", "tested at": "10 µM", "quantity": "inhibition", "value": "36%"}
{"SMILES": "COc1cc2c3cc1Oc1c(OC)c(OC)cc4c1[C@@H](Cc1ccc(O)c(c1)Oc1ccc(cc1)C[C@@H]3N(C)CC2)N(C)CC4", "time": "72 h", "quantity": "pIC50", "value": 4.53}
{"SMILES": "COc1cccc(Oc2ccccc2NC(=O)CNC(=O)c2cccc3ccccc23)c1", "method": "SRB", "time": "48 h", "quantity": "GI50", "value": "1050 nM"}
{"SMILES": "S=C([S][Au-][P+](CCCCCC[P+]([Au-][S]C(=S)n1cccn1)(c1ccccc1)c1ccccc1)(c1ccccc1)c1ccccc1)n1cccn1", "quantity": "GI50", "value": "2260 nM"}
{"SMILES": "COc1ccc(-c2ccc(-c3ccc(C(=N)N)nc3)s2)cc1Cl", "method": "SRB", "quantity": "GI50", "value": "1780 nM"}
{"SMILES": "COc1ccc(C(=O)/C=C/c2cccc3ccccc23)cc1S(N)(=O)=O", "method": "SRB", "time": "48 h", "quantity": "GI50", "value": "2300 nM"}
